Measured values from ChEMBL document CHEMBL3351594, “Cytotoxic dimeric epipolythiodiketopiperazines from the ascomycetous fungus Preussia typharum” (J Nat Prod, 2014).
The source made the active and inactive calls. The rule behind the calls is not given here.

Experiments:
[1] = Cytotoxicity against human NCI-ADR-RES cells by SRB method; type: functional
Summary of the method: (§1)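 NCI-60 in vitro drug screening panel. Values are the molar concentrations giving 50% growth inhibition (GI50) and total growth inhibition (TGI).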

[2] = Cytotoxicity against human OVCAR5 cells by SRB method; type: functional; summary of the method: as §1
[3] = test system: SK-OV-3; assay: Resistance ratio of GI50 for human P-gp expressing SKOV3-M6/6 cells to GI50 for human SKOV3 cells; type: functional
Summary of the method: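 SRB assay in SK-OV-3 and its P-gp/MDR1 single-cell clone SK-OV-3/MDR-1-6/6; GI50 from percent growth dose–response curves, n = 3 or 4 independent experiments; relative resistance taken as ratio of GI50 in the MDR line to parental.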

[4] = test system: MCF7; assay: Cytotoxicity against human MCF7 cells by SRB method; type: functional; summary of the method: as §1
[5] = Cytotoxicity against human OVCAR4 cells by SRB method; type: functional; summary of the method: as §1
[6] = Antitumor activity against human UACC62 cells xenografted in athymic nude mouse at 1.5 mg/kg, ip administered every 4 days relative to untreated control; type: functional, UACC-62; conditions: route intraperitoneal
Summary of the method: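 Female athymic nude mice received 2 × 10^6 UACC-62 cells sc into each flank, bilaterally. They were randomized at median tumor volume 150 mm3, n = 5 mice/group. Dosing was ip at 1.5 mg/kg every 4 days, in DMSO–Cremophor (1:1) diluted in 200 μL DPBS (DMSO and Cremophor ≤2.5% final). Tumors were measured twice weekly by caliper. T/C% = (treated final − initial mean volume) ÷ (untreated final − initial) × 100.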

[7] = test system: Mus musculus; assay: Toxicity in athymic nude mouse xenografted with human UACC62 cells assessed as rapid and persistent weight loss at 10 mg/kg, ip; type: organism-based, UACC-62; design: dose 10 mg/kg, route intraperitoneal; conditions: in vivo
[8] = test system: SF-539; assay: Cytotoxicity against human SF539 cells by SRB method; type: functional; summary of the method: as §1
[9] = Cytotoxicity against human SKOV3 cells by SRB method; type: functional; conditions: SK-OV-3
Summary of the method: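 SRB assay in SK-OV-3 cells; percent cell growth per Boyd et al.; GI50, TGI and LC50 fitted from dose–response curves of percent growth; mean ± SE, n = 3 or 4 independent experiments.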

[10] = test system: Malme-3M; assay: Cytotoxicity against human MALME-3M cells by SRB method; type: functional; summary of the method: as §1
[11] = test system: HeLa; assay: Cytotoxicity against human HeLa cells; type: functional
[12] = test system: COLO 205; assay: Cytotoxicity against human COLO205 cells by SRB method; type: functional; summary of the method: as §1
[13] = test system: HOP-92; assay: Cytotoxicity against human HOP92 cells by SRB method; type: functional; summary of the method: as §1
[14] = Cytotoxicity against human UACC62 cells assessed as inhibition of colony formation at 5 nM incubated for 4 hrs followed by compound washout measured after 14 days relative to vehicle-treated control; type: functional; conditions: UACC-62
Summary of the method: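 Clonogenic test: 600 UACC-62 cells (RPMI1640, 10% FBS, gentamicin) adhered, exposed 4 h to vehicle (DMSO) or compound, washed with DPBS, fresh medium, grown 14 days; fixed, 0.5% crystal violet in 10% methanol, colonies counted; duplicate/triplicate, n = 2–4 experiments; one-way ANOVA with Dunnett's vs vehicle.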

[15] = Cytotoxicity against human UO31 cells by SRB method; type: functional
Summary of the method: (§2)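 NCI-60 in vitro screen panel of human tumor lines; GI50 (molar concentration giving 50% growth inhibition) and TGI (total growth inhibition) taken from dose–response data.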

[16] = test system: CAKI-1; assay: Cytotoxicity against human Caki1 cells by SRB method; type: functional; summary of the method: as §1
[17] = test system: SN12C; assay: Cytotoxicity against human SN12C cells by SRB method; type: functional; summary of the method: as §2
[18] = Cytotoxicity against human OVCAR3 cells by SRB method; type: functional; summary of the method: as §1
[19] = test system: BT-549; assay: Cytotoxicity against human BT549 cells by SRB method; type: functional; summary of the method: as §1
[20] = test system: IGROV-1; assay: Cytotoxicity against human IGROV1 cells by SRB method; type: functional; summary of the method: as §1
[21] = test system: NCI-H460; assay: Cytotoxicity against human NCI-H460 cells by SRB method; type: functional; summary of the method: as §1
[22] = test system: HT-29; assay: Cytotoxicity against human HT-29 cells by SRB method; type: functional; summary of the method: as §1
[23] = Cytotoxicity against human PC3 cells by SRB method; type: functional; summary of the method: as §1
[24] = test system: TK-10; assay: Cytotoxicity against human TK10 cells by SRB method; type: functional; summary of the method: as §2
[25] = test system: NCI-H322M; assay: Cytotoxicity against human NCI-H322M cells by SRB method; type: functional; summary of the method: as §1
[26] = Toxicity in ip dosed athymic nude mouse xenografted with human UACC62 cells administered every 4 days; type: organism-based, UACC-62; conditions: in vivo
Summary of the method: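 Female athymic nude mice received 2 × 10^6 UACC-62 cells sc into each flank and were randomized at a median tumor volume of 150 mm3 (n = 5/group). Compound was given ip in DMSO–Cremophor (1:1) diluted in 200 μL DPBS (final ≤2.5%). Dose-tolerance testing used 10, 2 and 1.5 mg/kg (every 4 days). Mice were weighed daily for weight loss.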

[27] = test system: HeLa; assay: Inhibition of Histone-lysine N-methyltransferase Su(var)3-9 in human HeLa cells assessed as high H3K9me3 expression at 200 nM after 1 to 24 hrs by immunoblotting analysis; type: cell-based
Summary of the method: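 HeLa cells treated with vehicle or 200 nM for 1–24 h; log-phase cells lysed with protease inhibitors, equal protein by SDS-PAGE, PVDF transfer, probed for H3K9me3 and actin, ECL detection.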

[28] = Cytotoxicity against human UACC62 cells by SRB method; type: functional; summary of the method: as §2
[29] = test system: SK-MEL-5; assay: Cytotoxicity against human SK-MEL-5 cells by SRB method; type: functional; summary of the method: as §2
[30] = Cytotoxicity against human MIAPaCa2 cells after 24 hrs by MTT assay; type: functional, cell-based; conditions: MIA PaCa-2, 24 h
[31] = read-out: LC50 (the source's name)

CC(C)[C@@]12SS[C@]3(C(=O)N1C)[C@@H](O)[C@]1(C45c6ccccc6N[C@H]4N4C(=O)[C@@]6(CO)SS[C@@]4(C(=O)N6C)[C@H]5O)c4ccccc4N[C@@H]1N3C2=O (some centres undefined)
GI50 [1]: 33.9 nM
TGI [1]: 120 nM
CC50 [1, 31]: 355 nM
GI50 ([2]; OVCAR-5): 52.5 nM
TGI ([2]; OVCAR-5): 138 nM
CC50 ([2]; OVCAR-5, read-out: LC50 (the source's name)): 363 nM
Ratio [3]: 1.7
GI50 [4]: 10 nM
TGI [4]: 55 nM
CC50 [4, 31]: 166 nM
GI50 ([5]; OVCAR-4): 5.9 nM
TGI ([5]; OVCAR-4): 12.9 nM
CC50 ([5]; OVCAR-4, read-out: LC50 (the source's name)): 27.5 nM
T/C [6]: 67%
Activity [7]: 5%
GI50 [8]: 15.1 nM
TGI [8]: 58.9 nM
CC50 [8, 31]: 200 nM
GI50 [9]: 11.5 nM
LC50 [9]: 190 nM
TGI [9]: 33.9 nM
GI50 [10]: 7.8 nM
TGI [10]: 18.6 nM
CC50 [10, 31]: 45.7 nM
GI50 [11]: 20 nM
GI50 [12]: 14.8 nM
TGI [12]: 49 nM
CC50 [12, 31]: 155 nM
GI50 [13]: 11 nM
TGI [13]: 28.8 nM
CC50 [13, 31]: 112 nM
inhibition at 0.005 µM [14]: 38%
GI50 ([15]; UO-31): 9.8 nM
TGI ([15]; UO-31): 26.3 nM
CC50 ([15]; UO-31, read-out: LC50 (the source's name)): 100 nM
GI50 [16]: 8.7 nM
TGI [16]: 22.4 nM
CC50 [16, 31]: 85.1 nM
GI50 [17]: 22.9 nM
TGI [17]: 525 nM
CC50 [17, 31]: 1780 nM
GI50 ([18]; OVCAR-3): 10.7 nM
TGI ([18]; OVCAR-3): 26.3 nM
CC50 ([18]; OVCAR-3, read-out: LC50 (the source's name)): 85.1 nM
GI50 [19]: 14.8 nM
TGI [19]: 66.1 nM
CC50 [19, 31]: 209 nM
GI50 [20]: 24.5 nM
TGI [20]: 100 nM
CC50 [20, 31]: 339 nM
GI50 [21]: 20.9 nM
TGI [21]: 75.9 nM
CC50 [21, 31]: 246 nM
GI50 [22]: 5.6 nM
TGI [22]: 13.5 nM
CC50 [22, 31]: 32.4 nM
GI50 ([23]; PC-3): 15.5 nM
TGI ([23]; PC-3): 60.3 nM
CC50 ([23]; PC-3, read-out: LC50 (the source's name)): 209 nM
GI50 [24]: 11.7 nM
TGI [24]: 24.5 nM
CC50 [24, 31]: 57.5 nM
GI50 [25]: 20 nM
TGI [25]: 102 nM
CC50 [25, 31]: 490 nM
MTD at 96 h [26]: 1.5 mg/kg
inhibition [27]: inactive
GI50 ([28]; UACC-62): 18.2 nM
TGI ([28]; UACC-62): 72.4 nM
CC50 ([28]; UACC-62, read-out: LC50 (the source's name)): 295 nM
GI50 [29]: 14.8 nM
TGI [29]: 57.5 nM
CC50 [29, 31]: 151 nM
IC50 [30]: 6.6 nM
